Active and inactive are the calls of the source. The rule behind the calls is not given here.
Tests used:
Format in all cases: functional
Fusarium verticillioides [1] = experiment: Antifungal activity against Fusarium verticillioides assessed as growth inhibition at 2 ug/ml after 72 hr by disk diffusion test
In short: (§1)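 Strains from a university mycology culture collection, grown on PDA at 28 °C for 8–15 d until plates were covered. Mycelial disks ([…]) were cut from colony edges and placed on test plates. Ethylene glycol served as negative control. Plates were incubated at 28 °C for up to 72 h in triplicate. Percent inhibition was calculated from reduction in growth diameter.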

Fusarium verticillioides [2] = experiment: Antifungal activity against Fusarium verticillioides assessed as growth inhibition at 2 ug/ml after 48 hr by disk diffusion test; in short: as §1
Fusarium lateritium = experiment: Antifungal activity against Fusarium lateritium assessed as growth inhibition at 2 ug/ml after 72 hr by disk diffusion test; details: read-out: GI; in short: as §1
Fusarium decemcellulare = experiment: Antifungal activity against Fusarium decemcellulare assessed as growth inhibition at 2 ug/ml after 72 hr by disk diffusion test; details: read-out: GI; in short: as §1
Fusarium solani = experiment: Antifungal activity against Fusarium solani assessed as growth inhibition at 2 ug/ml after 72 hr by disk diffusion test; details: read-out: GI; in short: as §1

Structure (SMILES)	inhibition of growth at 2 µg/mL (Fusarium verticillioides [1]; read-out: GI) [%]	inhibition of growth at 2 µg/mL (Fusarium verticillioides [2]; read-out: GI) [%]	growth inhibition (GI) (Fusarium verticillioides [1])	growth inhibition (GI) (Fusarium verticillioides [2])	inhibition of growth at 2 µg/mL (Fusarium lateritium) [%]	inhibition of growth at 2 µg/mL (Fusarium decemcellulare) [%]	inhibition of growth at 2 µg/mL (Fusarium solani) [%]
O=C(O)CCc1nc(-c2ccccc2)no1	52.8	52.8	–	–	–	–	–
COc1ccc(-c2noc(CCC(=O)O)n2)cc1	–	–	inactive	Active	45.8	52.8	–
O=C(O)CCc1nc(-c2ccc([N+](=O)[O-])cc2)no1	–	–	inactive	Active	–	–	–
Cc1cccc(-c2noc(CCC(=O)O)n2)c1	–	–	inactive	Active	–	–	–
O=C(O)CCc1nc(-c2ccc(Cl)cc2)no1	–	–	inactive	Active	–	66	59.7
O=C(O)CCc1nc(-c2ccc(Br)cc2)no1	–	–	inactive	Active	–	–	–
O=C(O)CCc1nc(-c2ccc(F)cc2)no1	–	–	inactive	Active	43	–	–
Cc1ccccc1-c1noc(CCC(=O)O)n1	–	–	inactive	Active	–	–	–
Cc1ccc(-c2noc(CCC(=O)O)n2)cc1	–	–	inactive	Active	–	–	–
